Consider six compounds from ChEMBL document CHEMBL1157006, “Cellular localization and allele-selective inhibition of mutant huntingtin protein by peptide nucleic acid oligomers containing the fluorescent nucleobase [bis-o-(aminoethoxy)phenyl]pyrrolocytosine” (Bioorg Med Chem Lett, 2009).

Experiment [1] can be described thus: Inhibition of huntingtin […] expression in human GM04281 cells with 17 CAG repeats within wild type allele by Western blotting. It counts as functional, cell-based. Conditions: in the assay text read “69 CAG repeats within mutant allele” for “17 CAG repeats within wild type allele”. Put shortly: (§1)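 Patient-derived GM04281 fibroblasts carrying both wild-type and mutant HTT alleles were exposed to PNA-peptide conjugates, at 1 µM or across a concentration series. Mutant and wild-type HTT protein were measured separately by western blot and expressed relative to untreated cells. Experiments were run in triplicate.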
On the technique in general: A western blot detects proteins with antibodies after separation by electrophoresis.

A short description of experiment [2]: Inhibition of huntingtin […] expression in human GM04281 cells with 69 CAG repeats within mutant allele by Western blotting. It counts as functional, cell-based. The conditions noted are these: in the assay text read “17 CAG repeats within wild type allele” for “69 CAG repeats within mutant allele”. In short, it runs like this:
as §1

Experiment [3] can be described thus: Ratio of IC50 for huntingtin […] expression in human GM04281 cells with 17 CAG repeats within wild type allele to huntingtin […] expression in human GM04281 cells with 69 CAG repeats within mutant allele. It counts as functional.
The nature of experiment [4]: Inhibition of huntingtin […] expression in human GM04281 cells with 17 CAG repeats within wild type allele at >1 uM by Western blotting. Type of experiment: functional. The conditions noted are these: in the assay text read “69 CAG repeats within mutant allele” for “17 CAG repeats within wild type allele”. In short, it runs like this: as §1
Experiment [5] is described as follows: Inhibition of huntingtin […] expression in human GM04281 cells with 69 CAG repeats within mutant allele at 0.2 to 2 uM by Western blotting. It counts as functional. Put shortly:
as §1

With `Cc1cn(CC(=O)N(CCNC(=O)CN(CCNC(=O)CN(CCNC(=O)CN(CCNC(=O)CN(CCNC(=O)CN(CCNC(=O)CN(CCNC(=O)CN(CCNC(=O)CN(CCNC(=O)CN(CCNC(=O)CN(CCNC(=O)CN(CCN)C(=O)Cn2cnc3c(=O)[nH]c(N)nc32)C(=O)Cn2ccc(N)nc2=O)C(=O)Cn2cc(C)c(=O)[nH]c2=O)C(=O)Cn2cnc3c(=O)[nH]c(N)nc32)C(=O)Cn2ccc(N)nc2=O)C(=O)Cn2cc(C)c(=O)[nH]c2=O)C(=O)Cn2cnc3c(=O)[nH]c(N)nc32)C(=O)Cn2ccc(N)nc2=O)C(=O)Cn2cc(C)c(=O)[nH]c2=O)C(=O)Cn2cnc3c(=O)[nH]c(N)nc32)C(=O)Cn2ccc(N)nc2=O)CC(=O)NCCN(CC(N)=O)C(=O)Cn2cnc3c(=O)[nH]c(N)nc32)c(=O)[nH]c1=O`, the IC50 is 470 nM in experiment [1] and greater than 2000 nM in experiment [2]. Moreover, the “Ratio IC50” value in experiment [3] is on record as greater than 4.

Consider `Cc1cn(CC(=O)N(CCNC(=O)CN(CCNC(=O)CN(CCNC(=O)CN(CCNC(=O)CN(CCNC(=O)CN(CCNC(=O)CN(CCNC(=O)CN(CCNC(=O)CN(CCNC(=O)CN(CCNC(=O)CN(CCNC(=O)CN(CCN)C(=O)Cn2cnc3c(=O)[nH]c(N)nc32)C(=O)Cn2cc3cc(-c4c(OCCN)cccc4OCCN)[nH]c3nc2=O)C(=O)Cn2cc(C)c(=O)[nH]c2=O)C(=O)Cn2cnc3c(=O)[nH]c(N)nc32)C(=O)Cn2cc3cc(-c4c(OCCN)cccc4OCCN)[nH]c3nc2=O)C(=O)Cn2cc(C)c(=O)[nH]c2=O)C(=O)Cn2cnc3c(=O)[nH]c(N)nc32)C(=O)Cn2cc3cc(-c4c(OCCN)cccc4OCCN)[nH]c3nc2=O)C(=O)Cn2cc(C)c(=O)[nH]c2=O)C(=O)Cn2cnc3c(=O)[nH]c(N)nc32)C(=O)Cn2ccc(N)nc2=O)CC(=O)NCCN(CC(N)=O)C(=O)Cn2cnc3c(=O)[nH]c(N)nc32)c(=O)[nH]c1=O`, for which the results for the IC50 in experiment [1] and in experiment [2] were 970 nM and greater than 4000 nM, respectively. The “inhibition (INH)” value is greater than 50% in experiment [4] and less than 50% in experiment [5].

As for `Cc1cn(CC(=O)N(CCNC(=O)CN(CCNC(=O)CN(CCNC(=O)CN(CCNC(=O)CN(CCNC(=O)CN(CCNC(=O)CN(CCNC(=O)CN(CCNC(=O)CN(CCNC(=O)CN(CCNC(=O)CN(CCNC(=O)CN(CCN)C(=O)Cn2cnc3c(=O)[nH]c(N)nc32)C(=O)Cn2ccc(N)nc2=O)C(=O)Cn2cc(C)c(=O)[nH]c2=O)C(=O)Cn2cnc3c(=O)[nH]c(N)nc32)C(=O)Cn2ccc(N)nc2=O)C(=O)Cn2cc(C)c(=O)[nH]c2=O)C(=O)Cn2cnc3c(=O)[nH]c(N)nc32)C(=O)Cn2cc3cc(-c4c(OCCN)cccc4OCCN)[nH]c3nc2=O)C(=O)Cn2cc(C)c(=O)[nH]c2=O)C(=O)Cn2cnc3c(=O)[nH]c(N)nc32)C(=O)Cn2ccc(N)nc2=O)CC(=O)NCCN(CC(N)=O)C(=O)Cn2cnc3c(=O)[nH]c(N)nc32)c(=O)[nH]c1=O`, the IC50 is 710 nM in experiment [1] and 1860 nM in experiment [2].

Consider `Cc1cn(CC(=O)N(CCNC(=O)CN(CCNC(=O)CN(CCNC(=O)CN(CCNC(=O)CN(CCNC(=O)CN(CCNC(=O)CN(CCNC(=O)CN(CCNC(=O)CN(CCNC(=O)CN(CCNC(=O)CN(CCNC(=O)CN(CCN)C(=O)Cn2cnc3c(=O)[nH]c(N)nc32)C(=O)Cn2cc3cc(-c4c(OCCN)cccc4OCCN)[nH]c3nc2=O)C(=O)Cn2cc(C)c(=O)[nH]c2=O)C(=O)Cn2cnc3c(=O)[nH]c(N)nc32)C(=O)Cn2cc3cc(-c4c(OCCN)cccc4OCCN)[nH]c3nc2=O)C(=O)Cn2cc(C)c(=O)[nH]c2=O)C(=O)Cn2cnc3c(=O)[nH]c(N)nc32)C(=O)Cn2cc3cc(-c4c(OCCN)cccc4OCCN)[nH]c3nc2=O)C(=O)Cn2cc(C)c(=O)[nH]c2=O)C(=O)Cn2cnc3c(=O)[nH]c(N)nc32)C(=O)Cn2cc3cc(-c4c(OCCN)cccc4OCCN)[nH]c3nc2=O)CC(=O)NCCN(CC(N)=O)C(=O)Cn2cnc3c(=O)[nH]c(N)nc32)c(=O)[nH]c1=O`, for which the concentration for half-maximal inhibition (IC50) in experiment [1] was 2600 nM; in experiment [2], greater than 4000 nM.

As for `Cc1cn(CC(=O)N(CCNC(=O)CN(CCNC(=O)CN(CCNC(=O)CN(CCNC(=O)CN(CCNC(=O)CN(CCNC(=O)CN(CCNC(=O)CN(CCNC(=O)CN(CCNC(=O)CN(CCNC(=O)CN(CCNC(=O)CN(CCN)C(=O)Cn2cnc3c(=O)[nH]c(N)nc32)C(=O)Cn2cc3cc(-c4c(OCCN)cccc4OCCN)[nH]c3nc2=O)C(=O)Cn2cc(C)c(=O)[nH]c2=O)C(=O)Cn2cnc3c(=O)[nH]c(N)nc32)C(=O)Cn2ccc(N)nc2=O)C(=O)Cn2cc(C)c(=O)[nH]c2=O)C(=O)Cn2cnc3c(=O)[nH]c(N)nc32)C(=O)Cn2cc3cc(-c4c(OCCN)cccc4OCCN)[nH]c3nc2=O)C(=O)Cn2cc(C)c(=O)[nH]c2=O)C(=O)Cn2cnc3c(=O)[nH]c(N)nc32)C(=O)Cn2ccc(N)nc2=O)CC(=O)NCCN(CC(N)=O)C(=O)Cn2cnc3c(=O)[nH]c(N)nc32)c(=O)[nH]c1=O`, the IC50 in experiment [1] is 580 nM; in experiment [2], 1300 nM.

In the case of `Cc1cn(CC(=O)N(CCNC(=O)CN(CCNC(=O)CN(CCNC(=O)CN(CCNC(=O)CN(CCNC(=O)CN(CCNC(=O)CN(CCNC(=O)CN(CCNC(=O)CN(CCNC(=O)CN(CCNC(=O)CN(CCNC(=O)CN(CCN)C(=O)Cn2cnc3c(=O)[nH]c(N)nc32)C(=O)Cn2cc3cc(-c4c(OCCN)cccc4OCCN)[nH]c3nc2=O)C(=O)Cn2cc(C)c(=O)[nH]c2=O)C(=O)Cn2cnc3c(=O)[nH]c(N)nc32)C(=O)Cn2ccc(N)nc2=O)C(=O)Cn2cc(C)c(=O)[nH]c2=O)C(=O)Cn2cnc3c(=O)[nH]c(N)nc32)C(=O)Cn2ccc(N)nc2=O)C(=O)Cn2cc(C)c(=O)[nH]c2=O)C(=O)Cn2cnc3c(=O)[nH]c(N)nc32)C(=O)Cn2ccc(N)nc2=O)CC(=O)NCCN(CC(N)=O)C(=O)Cn2cnc3c(=O)[nH]c(N)nc32)c(=O)[nH]c1=O`, the IC50 in experiment [1] is 540 nM; in experiment [2], 1680 nM.

By IC50 is commonly meant the midpoint of a concentration-inhibition curve. A higher IC50 goes with lower potency.
